Experimental data from ChEMBL document CHEMBL2417530, “Coumarin derivatives protect against ischemic brain injury in rats” (Eur J Med Chem, 2013).
The source made the active and inactive calls. The calls are words filed in the database; no cut-off is given here.

Columns and labels:
[1] = test system: Rattus norvegicus; experiment: In vivo neuroprotective activity in Sprague-Dawley rat transient middle cerebral artery occlusion model assessed as reduction of infarct size at 6 mg/kg, iv measured 24 hrs post reperfusion by TTC staining assay relative to vehicle-treated control; assay type: functional
In short: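 Male Sprague-Dawley rats, 7 weeks, 260–280 g, under 10% chloral hydrate ip. Right MCA occluded 60 min by tip-burned 4-0 nylon thread via common carotid, then reperfused. Saline or drug given iv at reperfusion, ethanol as cosolvent. Killed 24 h later; six 2 mm slices in 1% TTC in PBS, 37 °C, 30 min. Infarct area traced as % of total area; n = 12.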

[2] = test system: Rattus norvegicus; experiment: In vivo neuroprotective activity in Sprague-Dawley rat transient middle cerebral artery occlusion model assessed as reduction of brain-water content at 6 mg/kg, iv measured 24 hrs post reperfusion; assay type: functional, organism-based; parameters: dose 6 mg/kg
In short: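 Male SD rats (7 weeks, 260-280 g) had 60 min transient right MCA occlusion with a nylon filament, then reperfusion. Saline or drug (1.5, 3.0, 6.0 mg/kg) was injected iv at reperfusion. Animals without neurological deficit were replaced. At 24 h brains were oven-dried at 110 °C for 24 h, and water content was taken as (wet−dry)/wet; n = 12.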

Structure (SMILES): CC1=NN(c2ccccc2)C(=O)C1
- Activity [1]: Active
- Activity [2]: Active
